Assay [1] deals with Clostridioides difficile. Kind of assay: Antibacterial activity against Clostridium difficile R20291 assessed as inhibition of spore germination in presence of 6 mM taurocholate and 12 mM glycine measured every minute for 2 hrs by standard optical density assay. Format: functional, organism-based. Put shortly: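 IC50 was determined on R20291 spores across a range of compound concentrations in sodium phosphate medium with 6 mM taurocholate and 12 mM glycine. Germination was read as the decrease in absorbance at 580 nm.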

Assay [2] relates to Clostridioides difficile. The experiment in a line: Antibacterial activity against Clostridium difficile R20291 assessed as inhibition of spore germination by measuring heat activated spore germination levels at 125 uM in presence of 6 mM taurocholate and 12 mM glycine measured every minute for 2 hrs by standard optical density assay relative to control. On the set-up: scale not given: the % may be the effect or the level left. Format: functional. Put shortly: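 R20291 spores were screened at a single 125 µM concentration, with germination followed as the fall in absorbance at 580 nm. Compounds not soluble at 125 µM by visual inspection were discarded. Inhibition is relative to untreated spore samples.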

For assay [3], the system named is Clostridioides difficile. The experiment in a line: Antibacterial activity against Clostridium difficile R20291 assessed as inhibition of spore germination in complex BHIS media containing 6 mM taurocholate measured every minute for 2 hrs by standard optical density assay. Type of assay: functional, organism-based. Put shortly:
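IC50 was determined on R20291 spores across multiple compound concentrations in complex BHIS medium supplemented with 6 mM taurocholate. Germination was monitored as the decline in absorbance at 580 nm.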

Assay [4] concerns Clostridioides difficile. The experiment in a line: Potency index, ratio of IC50 for chenodeoxycholate to IC50 for test compound for inhibition of spore germination in Clostridium difficile R20291 in presence of 6 mM taurocholate and 12 mM glycine measured every minute for 2 hrs by standard optical density assay. Type of assay: functional.

This note sets out measurements from ChEMBL document CHEMBL4325828, “The Design, Synthesis, and Characterizations of Spore Germination Inhibitors Effective against an Epidemic Strain of Clostridium difficile” (J Med Chem, 2018).

As usually defined, the IC50 is the concentration that inhibits the measured activity by half. As for `C[C@H](CCC(=O)NC1CCCCC1)[C@H]1CC[C@H]2[C@@H]3[C@H](O)C[C@@H]4C[C@H](O)CC[C@]4(C)[C@H]3C[C@H](O)[C@]12C`, the IC50 with Clostridioides difficile [1] came to 95.4 µM. In addition, in the assay with Clostridioides difficile [2], the Activity worked out at 47%.

For `C[C@H](CCC(=O)Nc1ccc(O)cc1)[C@H]1CC[C@H]2[C@@H]3[C@H](O)C[C@@H]4C[C@H](O)CC[C@]4(C)[C@H]3C[C@H](O)[C@]12C`, the IC50 with Clostridioides difficile [1] is 36 µM. Besides, the Activity in the assay with Clostridioides difficile [2] was determined as 20%.

For `Cc1ccc(F)cc1NC(=O)CC[C@@H](C)[C@H]1CC[C@H]2[C@@H]3[C@H](O)C[C@@H]4C[C@H](O)CC[C@]4(C)[C@H]3C[C@H](O)[C@]12C`, the IC50 in the assay with Clostridioides difficile [1] amounted to 14 µM. In the assay on Clostridioides difficile [2], the Activity is listed as 9%.

Turning to `Cc1cc(F)ccc1NC(=O)CC[C@@H](C)[C@H]1CC[C@H]2[C@@H]3[C@H](O)C[C@@H]4C[C@H](O)CC[C@]4(C)[C@H]3C[C@H](O)[C@]12C`, in the assay on Clostridioides difficile [1], the IC50 came to 24 µM. Further, in the assay with Clostridioides difficile [2], the Activity amounted to 37%.

For `C[C@H](CCC(=O)Nc1ccncc1)[C@H]1CC[C@H]2[C@@H]3[C@H](O)C[C@@H]4C[C@H](O)CC[C@]4(C)[C@H]3C[C@H](O)[C@]12C`, the IC50 with Clostridioides difficile [1] came out at 30.1 µM. The Activity in the assay on Clostridioides difficile [2] is on record as 17%.

With `C[C@H](CCC(=O)NCc1ccccc1[N+](=O)[O-])[C@H]1CC[C@H]2[C@@H]3[C@H](O)C[C@@H]4C[C@H](O)CC[C@]4(C)[C@H]3C[C@H](O)[C@]12C`, in the assay on Clostridioides difficile [1], the IC50 was determined as 225 µM. For the same molecule, in the assay with Clostridioides difficile [2], the Activity worked out at 113%.

Regarding `C[C@H](CCC(=O)NCC1CC1)[C@H]1CC[C@H]2[C@@H]3[C@H](O)C[C@@H]4C[C@H](O)CC[C@]4(C)[C@H]3C[C@H](O)[C@]12C`, the IC50 in the assay on Clostridioides difficile [1] was 24.3 µM. Besides, the Activity in the assay on Clostridioides difficile [2] came out at 15%.

Take `C[C@H](CCC(=O)Nc1cccc(N)c1)[C@H]1CC[C@H]2[C@@H]3[C@H](O)C[C@@H]4C[C@H](O)CC[C@]4(C)[C@H]3C[C@H](O)[C@]12C.Cl`: in the assay on Clostridioides difficile [1], the IC50 was 32 µM. Also, the Activity with Clostridioides difficile [2] is given as 59%.

For `C[C@H](CCC(=O)NC1CC1)[C@H]1CC[C@H]2[C@@H]3[C@H](O)C[C@@H]4C[C@H](O)CC[C@]4(C)[C@H]3C[C@H](O)[C@]12C`, the IC50 in the assay on Clostridioides difficile [1] was determined as 25 µM. In addition, the Activity with Clostridioides difficile [2] is 6%.

In the case of `C[C@H](CCC(=O)Nc1cccc(F)c1)[C@H]1CC[C@H]2[C@@H]3[C@H](O)C[C@@H]4C[C@H](O)CC[C@]4(C)[C@H]3C[C@H](O)[C@]12C`, the IC50 in the assay with Clostridioides difficile [1] amounted to 16 µM. Moreover, the Activity in the assay on Clostridioides difficile [2] came out at 8%.

With `C#CCNC(=O)CC[C@@H](C)[C@H]1CC[C@H]2[C@@H]3[C@H](O)C[C@@H]4C[C@H](O)CC[C@]4(C)[C@H]3C[C@H](O)[C@]12C`, the IC50 in the assay on Clostridioides difficile [1] came out at 137 µM. Besides, in the assay with Clostridioides difficile [2], the Activity was 59%.

For the molecule `C[C@H](CCC(=O)NC1CCCC1)[C@H]1CC[C@H]2[C@@H]3[C@H](O)C[C@@H]4C[C@H](O)CC[C@]4(C)[C@H]3C[C@H](O)[C@]12C`, in the assay with Clostridioides difficile [1], the half-inhibitory concentration (IC50) stood at 34.1 µM. Also, the Activity with Clostridioides difficile [2] was determined as 6%.

Take `CC(C)CNC(=O)CC[C@@H](C)[C@H]1CC[C@H]2[C@@H]3[C@H](O)C[C@@H]4C[C@H](O)CC[C@]4(C)[C@H]3C[C@H](O)[C@]12C`: the IC50 in the assay with Clostridioides difficile [1] was 154 µM. The Activity in the assay on Clostridioides difficile [2] turned out to be 62%.

With `C[C@H](CCC(=O)NC(CCC(=O)O)C(=O)O)[C@H]1CC[C@H]2[C@@H]3[C@H](O)C[C@@H]4C[C@H](O)CC[C@]4(C)[C@H]3C[C@H](O)[C@]12C` (some centres not stated), the Activity with Clostridioides difficile [2] is reported as 114%.

Regarding `C[C@H](CCC(=O)Nc1ccccc1)[C@H]1CC[C@H]2[C@@H]3[C@H](O)C[C@@H]4C[C@H](O)CC[C@]4(C)[C@H]3C[C@H](O)[C@]12C`, the IC50 with Clostridioides difficile [3] and in the assay with Clostridioides difficile [1] was 1.8 µM throughout. In addition, in the assay with Clostridioides difficile [2], the Activity came out at 3%. Also, the “Ratio IC50” value in the assay on Clostridioides difficile [4] was over 225.

Take `COc1ccc(NC(=O)CC[C@@H](C)[C@H]2CC[C@H]3[C@@H]4[C@H](O)C[C@@H]5C[C@H](O)CC[C@]5(C)[C@H]4C[C@H](O)[C@]23C)c(OC)c1`: the Activity with Clostridioides difficile [2] came out at 93%.

Take `C[C@H](CCC(=O)NC(Cc1ccccc1)C(=O)O)[C@H]1CC[C@H]2[C@@H]3[C@H](O)C[C@@H]4C[C@H](O)CC[C@]4(C)[C@H]3C[C@H](O)[C@]12C` (some centres not stated): the Activity in the assay with Clostridioides difficile [2] worked out at 108%.

As to `C[C@H](CCC(=O)NCCCN1C(=O)c2ccccc2C1=O)[C@H]1CC[C@H]2[C@@H]3[C@H](O)C[C@@H]4C[C@H](O)CC[C@]4(C)[C@H]3C[C@H](O)[C@]12C`, in the assay with Clostridioides difficile [2], the Activity was 82%.

`COc1ccccc1NC(=O)CC[C@@H](C)[C@H]1CC[C@H]2[C@@H]3[C@H](O)C[C@@H]4C[C@H](O)CC[C@]4(C)[C@H]3C[C@H](O)[C@]12C`: the IC50 in the assay with Clostridioides difficile [1] was 9.8 µM. In addition, the Activity in the assay with Clostridioides difficile [2] came out at 8%.

Take `C[C@H](CCC(=O)NCc1ccc(Cl)c(Cl)c1)[C@H]1CC[C@H]2[C@@H]3[C@H](O)C[C@@H]4C[C@H](O)CC[C@]4(C)[C@H]3C[C@H](O)[C@]12C`: the Activity in the assay with Clostridioides difficile [2] came out at 111%.

On to `Cc1csc(NC(=O)CC[C@@H](C)[C@H]2CC[C@H]3[C@@H]4[C@H](O)C[C@@H]5C[C@H](O)CC[C@]5(C)[C@H]4C[C@H](O)[C@]23C)n1`, for which, in the assay on Clostridioides difficile [2], the Activity was found to be 84%.

Regarding `C[C@H](CCC(=O)NCc1ccccn1)[C@H]1CC[C@H]2[C@@H]3[C@H](O)C[C@@H]4C[C@H](O)CC[C@]4(C)[C@H]3C[C@H](O)[C@]12C`, the Activity in the assay with Clostridioides difficile [2] was 93%.

With `COC(=O)C(Cc1ccccc1)NC(=O)CC[C@@H](C)[C@H]1CC[C@H]2[C@@H]3[C@H](O)C[C@@H]4C[C@H](O)CC[C@]4(C)[C@H]3C[C@H](O)[C@]12C` (some centres not stated), the Activity in the assay with Clostridioides difficile [2] came to 84%.

Take `COc1cccc(NC(=O)CC[C@@H](C)[C@H]2CC[C@H]3[C@@H]4[C@H](O)C[C@@H]5C[C@H](O)CC[C@]5(C)[C@H]4C[C@H](O)[C@]23C)c1`: the IC50 in the assay on Clostridioides difficile [1] amounted to 78 µM. The Activity in the assay with Clostridioides difficile [2] was 55%.
